Laboratory results published in ChEMBL document CHEMBL1147868, “Synthesis of novel triazole derivatives as inhibitors of cytochrome P450 14alpha-demethylase (CYP51)” (2007).
≈ marks a conversion by molar mass, not a printed value.

Key:
Format in all cases: functional
[1] = tested on: Candida parapsilosis; assay: Antifungal activity against Candida parapsilosis ATCC 0306392 after 7 days by micro-broth dilution method; conditions: Lodderomyces parapsilosis, ATCC 0306392, 168 h
How it was run: (§1)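 Micro-broth dilution followed NCCLS methods, using an ATCC standard quality-control strain for C. parapsilosis and a clinical isolate for C. tropicalis. Compounds were dissolved in DMSO, serially diluted in growth medium and incubated at 35 C. MIC80 was the first well with about 80% growth reduction compared with the drug-free well.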

[2] = tested on: Candida albicans; assay: Antifungal activity against Candida albicans ATCC Y0109 after 24 hrs by micro-broth dilution method
How it was run: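 An ATCC standard quality-control strain was included in each run of an NCCLS micro-broth dilution assay. Compounds were dissolved in DMSO, serially diluted in growth medium and incubated at 35 C. Reading was at 24 h, and MIC80 was the first well showing roughly 80% growth reduction versus the drug-free control.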

[3] = tested on: Candida tropicalis; assay: Antifungal activity against Candida tropicalis after 7 days by micro-broth dilution method; conditions: 168 h; how it was run: as §1
[4] = tested on: Cryptococcus neoformans; assay: Antifungal activity against Cryptococcus neoformans ATCC BLS108 after 72 hrs by micro-broth dilution method
How it was run: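 This ATCC standard quality-control strain was tested in every assay by NCCLS microdilution. Test agents were dissolved in DMSO and serially diluted in growth medium. Cultures were incubated at 35 C and read at 72 h. MIC80 was the first well with approximately 80% reduced growth relative to the drug-free well.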

[5] = tested on: Aspergillus fumigatus; assay: Antifungal activity against Aspergillus fumigatus after 7 days by micro-broth dilution method; conditions: 168 h
How it was run: (§2)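 Clinical isolates supplied by a hospital were tested by NCCLS broth microdilution. Compounds were dissolved in DMSO, serially diluted in growth medium, inoculated and incubated at 35 C. Growth was read at 7 days for filamentous fungi. MIC80 was taken as the first well with about 80% less growth than the drug-free well.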

[6] = tested on: Trichophyton rubrum; assay: Antifungal activity against Trichophyton rubrum after 7 days by microbroth dilution method; conditions: 168 h; how it was run: as §2
[7] = tested on: Fonsecaea compacta; assay: Antifungal activity against Fonsecaea compacta after 7 days by micro-broth dilution method; conditions: 168 h; how it was run: as §2
[8] = tested on: Microsporum; assay: Antifungal activity against Microsporum gypseum after 7 days by micro-broth dilution method; conditions: 168 h; how it was run: as §2

## O=C(Nc1ccc(N2CCN(CC(O)(Cn3cncn3)c3ccc(F)cc3F)CC2)c(F)c1)c1cccc(Br)c1 (stereo unspecified)
[1]
  MIC80: 0.0625 µg/mL (≈ 0.102 µM)
[2]
  MIC80: 0.0625 µg/mL (≈ 0.102 µM)
[3]
  MIC80: 0.0625 µg/mL (≈ 0.102 µM)
[4]
  MIC80: 0.25 µg/mL (≈ 0.406 µM)
[5]
  MIC80: 4 µg/mL (≈ 6.5 µM)
[6]
  MIC80: 0.0625 µg/mL (≈ 0.102 µM)
[7]
  MIC80: 0.25 µg/mL (≈ 0.406 µM)
[8]
  MIC80: 0.25 µg/mL (≈ 0.406 µM)

## O=C(Nc1ccc(N2CCN(CC(O)(Cn3cncn3)c3ccc(F)cc3F)CC2)c(F)c1)c1ccc(Cl)cc1Cl (stereo unspecified)
[1]
  MIC80: 0.0152 µg/mL (≈ 0.0251 µM)
[2]
  MIC80: 0.25 µg/mL (≈ 0.413 µM)
[3]
  MIC80: 0.0625 µg/mL (≈ 0.103 µM)
[4]
  MIC80: 0.0625 µg/mL (≈ 0.103 µM)
[5]
  MIC80: 0.25 µg/mL (≈ 0.413 µM)
[6]
  MIC80: 0.0625 µg/mL (≈ 0.103 µM)
[7]
  MIC80: 0.25 µg/mL (≈ 0.413 µM)
[8]
  MIC80: 0.0039 µg/mL (≈ 0.00644 µM)

## O=C(Nc1ccc(N2CCN(CC(O)(Cn3cncn3)c3ccc(F)cc3F)CC2)c(F)c1)c1ccccc1[N+](=O)[O-] (stereo unspecified)
[1]
  MIC80: 0.0625 µg/mL (≈ 0.107 µM)
[2]
  MIC80: 0.0152 µg/mL (≈ 0.0261 µM)
[3]
  MIC80: 0.0625 µg/mL (≈ 0.107 µM)
[4]
  MIC80: 1 µg/mL (≈ 1.72 µM)
[5]
  MIC80: 1 µg/mL (≈ 1.72 µM)
[6]
  MIC80: 0.0152 µg/mL (≈ 0.0261 µM)
[7]
  MIC80: 1 µg/mL (≈ 1.72 µM)
[8]
  MIC80: 0.0625 µg/mL (≈ 0.107 µM)

## Nc1ccc(N2CCN(CC(O)(Cn3cncn3)c3ccc(F)cc3F)CC2)c(F)c1 (stereo unspecified)
[1]
  MIC80: 0.25 µg/mL (≈ 0.578 µM)
[2]
  MIC80: 0.25 µg/mL (≈ 0.578 µM)
[3]
  MIC80: 4 µg/mL (≈ 9.25 µM)
[4]
  MIC80: 0.0152 µg/mL (≈ 0.0351 µM)
[5]
  MIC80: 4 µg/mL (≈ 9.25 µM)
[6]
  MIC80: 0.25 µg/mL (≈ 0.578 µM)
[7]
  MIC80: 0.25 µg/mL (≈ 0.578 µM)
[8]
  MIC80: 0.0625 µg/mL (≈ 0.145 µM)

## CC(C)c1ccc(C(=O)Nc2ccc(N3CCN(CC(O)(Cn4cncn4)c4ccc(F)cc4F)CC3)c(F)c2)cc1 (stereo unspecified)
[1]
  MIC80: 0.25 µg/mL (≈ 0.432 µM)
[2]
  MIC80: 1 µg/mL (≈ 1.73 µM)
[3]
  MIC80: 0.25 µg/mL (≈ 0.432 µM)
[4]
  MIC80: 0.0625 µg/mL (≈ 0.108 µM)
[5]
  MIC80: 4 µg/mL (≈ 6.91 µM)
[6]
  MIC80: 0.25 µg/mL (≈ 0.432 µM)
[7]
  MIC80: 0.25 µg/mL (≈ 0.432 µM)
[8]
  MIC80: 0.25 µg/mL (≈ 0.432 µM)

## COc1cc(C(=O)Nc2ccc(N3CCN(CC(O)(Cn4cncn4)c4ccc(F)cc4F)CC3)c(F)c2)cc(OC)c1OC (stereo unspecified)
[1]
  MIC80: 0.0625 µg/mL (≈ 0.0997 µM)
[2]
  MIC80: 0.25 µg/mL (≈ 0.399 µM)
[3]
  MIC80: 0.0625 µg/mL (≈ 0.0997 µM)
[4]
  MIC80: 1 µg/mL (≈ 1.6 µM)
[5]
  MIC80: 4 µg/mL (≈ 6.38 µM)
[6]
  MIC80: > 64 µg/mL
[7]
  MIC80: 4 µg/mL (≈ 6.38 µM)
[8]
  MIC80: 1 µg/mL (≈ 1.6 µM)

## Cc1ccc(C(=O)Nc2ccc(N3CCN(CC(O)(Cn4cncn4)c4ccc(F)cc4F)CC3)c(F)c2)c(C)c1 (stereo unspecified)
[1]
  MIC80: 0.25 µg/mL (≈ 0.443 µM)
[2]
  MIC80: 0.25 µg/mL (≈ 0.443 µM)
[3]
  MIC80: 0.0625 µg/mL (≈ 0.111 µM)
[4]
  MIC80: 0.0625 µg/mL (≈ 0.111 µM)
[5]
  MIC80: 1 µg/mL (≈ 1.77 µM)
[6]
  MIC80: 0.0625 µg/mL (≈ 0.111 µM)
[7]
  MIC80: 0.25 µg/mL (≈ 0.443 µM)
[8]
  MIC80: 0.0152 µg/mL (≈ 0.0269 µM)

## Cc1ccc(C(=O)Nc2ccc(N3CCN(CC(O)(Cn4cncn4)c4ccc(F)cc4F)CC3)c(F)c2)cc1C (stereo unspecified)
[1]
  MIC80: 0.0152 µg/mL (≈ 0.0269 µM)
[2]
  MIC80: 0.25 µg/mL (≈ 0.443 µM)
[3]
  MIC80: 0.0625 µg/mL (≈ 0.111 µM)
[4]
  MIC80: 0.25 µg/mL (≈ 0.443 µM)
[5]
  MIC80: 1 µg/mL (≈ 1.77 µM)
[6]
  MIC80: 0.0625 µg/mL (≈ 0.111 µM)
[7]
  MIC80: 0.25 µg/mL (≈ 0.443 µM)
[8]
  MIC80: 0.0152 µg/mL (≈ 0.0269 µM)

## OC(Cn1cncn1)(Cn1cncn1)c1ccc(F)cc1F [FLUCONAZOLE]
[1]
  MIC80: 1 µg/mL (≈ 3.27 µM)
[2]
  MIC80: 4 µg/mL (≈ 13.1 µM)
[3]
  MIC80: 1 µg/mL (≈ 3.27 µM)
[4]
  MIC80: 1 µg/mL (≈ 3.27 µM)
[5]
  MIC80: 64 µg/mL (≈ 209 µM)
[6]
  MIC80: 0.25 µg/mL (≈ 0.816 µM)
[7]
  MIC80: 16 µg/mL (≈ 52.2 µM)
[8]
  MIC80: 0.25 µg/mL (≈ 0.816 µM)

## C[C@@H]1[C@H](O)[C@@H](C)/C=C/C=C/C=C/C=C/C=C/C=C/C=C/[C@H](O[C@@H]2O[C@H](C)[C@@H](O)[C@H](N)[C@@H]2O)C[C@@H]2O[C@](O)(C[C@@H](O)C[C@@H](O)[C@H](O)CC[C@@H](O)C[C@@H](O)CC(=O)O[C@H]1C)C[C@H](O)[C@H]2C(=O)O [AMPHOTERICIN B]
[1]
  MIC80: 0.0152 µg/mL (≈ 0.0164 µM)
[2]
  MIC80: 1 µg/mL (≈ 1.08 µM)
[3]
  MIC80: 0.0625 µg/mL (≈ 0.0676 µM)
[4]
  MIC80: 1 µg/mL (≈ 1.08 µM)
[5]
  MIC80: 4 µg/mL (≈ 4.33 µM)
[6]
  MIC80: 1 µg/mL (≈ 1.08 µM)
[7]
  MIC80: 16 µg/mL (≈ 17.3 µM)
[8]
  MIC80: 0.0039 µg/mL (≈ 0.00422 µM)

## O=C(Nc1ccc(N2CCN(CC(O)(Cn3cncn3)c3ccc(F)cc3F)CC2)c(F)c1)c1ccccc1Br (stereo unspecified)
[1]
  MIC80: 0.0152 µg/mL (≈ 0.0247 µM)
[2]
  MIC80: 0.0625 µg/mL (≈ 0.102 µM)
[3]
  MIC80: 0.0152 µg/mL (≈ 0.0247 µM)
[4]
  MIC80: 0.0625 µg/mL (≈ 0.102 µM)
[5]
  MIC80: 1 µg/mL (≈ 1.62 µM)
[6]
  MIC80: 0.0039 µg/mL (≈ 0.00634 µM)
[7]
  MIC80: 0.25 µg/mL (≈ 0.406 µM)
[8]
  MIC80: 0.0625 µg/mL (≈ 0.102 µM)

## O=C(Nc1ccc(N2CCN(CC(O)(Cn3cncn3)c3ccc(F)cc3F)CC2)c(F)c1)c1ccc(OC(F)(F)F)cc1 (stereo unspecified)
[1]
  MIC80: 0.0625 µg/mL (≈ 0.101 µM)
[2]
  MIC80: 0.0152 µg/mL (≈ 0.0245 µM)
[3]
  MIC80: 0.0625 µg/mL (≈ 0.101 µM)
[4]
  MIC80: 0.25 µg/mL (≈ 0.403 µM)
[5]
  MIC80: 1 µg/mL (≈ 1.61 µM)
[6]
  MIC80: 0.0625 µg/mL (≈ 0.101 µM)
[7]
  MIC80: 0.0625 µg/mL (≈ 0.101 µM)
[8]
  MIC80: 0.0625 µg/mL (≈ 0.101 µM)
